Laboratory results from ChEMBL document CHEMBL5136969, “A niclosamide-tobramycin hybrid adjuvant potentiates cefiderocol against P. aeruginosa” (2021).
Activity calls are given as the source filed them.

How the values were obtained:
Escherichia coli [1] = test: Antibacterial activity against Escherichia coli 107115 assessed as reduction in bacterial growth after 18 hrs in presence of cefiderocol by microbroth dilution method; format: functional
Method in brief: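 Checkerboard in Mueller-Hinton broth: cefiderocol 2-fold diluted on one axis, adjuvant 2-fold on the other. Overnight cultures were adjusted to 0.5 McFarland in saline, diluted 1:50 in MHB, and inoculated at about 5 × 10^5 CFU/mL. Incubation was 18 h at 37 °C. Turbidity was read visually and confirmed at 590 nm. FIC index = FIC of antibiotic + FIC of adjuvant; ≤0.5 synergy, >4 antagonism.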

Escherichia coli [2] = test: Antibacterial activity against Escherichia coli ATCC 25922 assessed as reduction in bacterial growth after 18 hrs by microbroth dilution method; format: functional
Method in brief: (§1)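 CLSI microbroth dilution in MHB. Overnight cultures were adjusted to 0.5 McFarland in saline, diluted 1:50, and inoculated at about 5 × 10^5 CFU/mL. Agents were 2-fold serially diluted and incubated 18 h at 37 °C. MIC is the lowest concentration without visible turbidity, confirmed by absorbance at 590 nm. Medium with and without cells served as controls.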

Escherichia coli [3] = test: Potentiation of fosfomycin-induced antibiotic activity against Escherichia coli ATCC 25922 assessed as MIC fold reduction at 8 ug/ml after 18 hrs by microbroth dilution method; format: functional; conditions: dose 8 µg/ml
Method in brief: (§2)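 Adjuvant held at a fixed 8 μg/mL while the antibiotic was 2-fold serially diluted in Mueller-Hinton broth (MHB), per CLSI microbroth dilution. Overnight cultures were adjusted in saline to 0.5 McFarland, then diluted 1:50 in MHB to about 5 × 10^5 CFU/mL final, and incubated 18 h at 37 °C. MIC was the lowest concentration with no visible turbidity, confirmed at 590 nm. Fold potentiation = MIC alone / MIC with adjuvant.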

Pseudomonas aeruginosa [4] = test: Potentiation of cindamycin-induced antibiotic activity against Pseudomonas aeruginosa PAO1 assessed as MIC fold reduction at 8 ug/ml after 18 hrs by microbroth dilution method; format: functional; conditions: dose 8 µg/ml; method in brief: as §2
Escherichia coli [5] = test: Potentiation of doxycycline-induced antibiotic activity against Escherichia coli ATCC 25922 assessed as MIC fold reduction at 8 ug/ml after 18 hrs by microbroth dilution method; format: functional; conditions: dose 8 µg/ml; method in brief: as §2
Pseudomonas aeruginosa [6] = test: Potentiation of linezolid-induced antibiotic activity against Pseudomonas aeruginosa PAO1 assessed as MIC fold reduction at 8 ug/ml after 18 hrs by microbroth dilution method; format: functional; conditions: dose 8 µg/ml; method in brief: as §2
Pseudomonas aeruginosa [7] = test: Antibacterial activity against MDR clinical isolate Pseudomonas aeruginosa PA100036 assessed as potentiation of cefiderocol antibacterial activity by measuring FIC index after 18 hrs by microbroth dilution method; format: functional
Method in brief: (§3)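 Checkerboard in MHB (iron-replete, not iron-depleted CAMHB). Cefiderocol was 2-fold serially diluted along one axis and the adjuvant along the other. Inoculum was 0.5 McFarland diluted 1:50, about 5 × 10^5 CFU/mL final. Incubation was 18 h at 37 °C, with turbidity read visually and confirmed at 590 nm. FIC was the MIC in combination over the MIC alone for each agent, and the FIC index was their sum. Cut-offs were ≤0.5 synergy, >0.5–4 additive, >4 antagonism.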

Escherichia coli [8] = test: Potentiation of colistin-induced antibiotic activity against Escherichia coli ATCC 25922 assessed as MIC fold reduction at 8 ug/ml after 18 hrs by microbroth dilution method; format: functional; conditions: dose 8 µg/ml; method in brief: as §2
Pseudomonas aeruginosa [9] = test: Potentiation of chloamphenicol-induced antibiotic activity against Pseudomonas aeruginosa PAO1 assessed as MIC fold reduction at 8 ug/ml after 18 hrs by microbroth dilution method; format: functional; conditions: dose 8 µg/ml; method in brief: as §2
Pseudomonas aeruginosa [10] = test: Antibacterial activity against MDR clinical isolate Pseudomonas aeruginosa PA88949 assessed as potentiation of cefiderocol antibacterial activity by measuring FIC index after 18 hrs by microbroth dilution method; format: functional; method in brief: as §3
Enterococcus faecalis = test: Antibacterial activity against Enterococcus faecalis ATCC 29212 assessed as reduction in bacterial growth after 18 hrs by microbroth dilution method; format: functional; method in brief: as §1
Pseudomonas aeruginosa [11] = test: Antibacterial activity against MDR clinical isolate Pseudomonas aeruginosa PA259 assessed as reduction in bacterial growth after 18 hrs in presence of cefiderocol by microbroth dilution method; format: functional
Method in brief: (§4)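 Checkerboard in MHB. Cefiderocol was 2-fold serially diluted along one axis and the adjuvant along the other. Inoculum was prepared from 0.5 McFarland saline suspensions diluted 1:50 in MHB, giving about 5 × 10^5 CFU/mL final. Plates ran 18 h at 37 °C, with turbidity confirmed at 590 nm. FIC = combination MIC ÷ MIC alone for each agent, and FIC index = sum of both. Interpretation: ≤0.5 synergy, >0.5–4 additive, >4 antagonism.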

Pseudomonas aeruginosa [12] = test: Antibacterial activity against MDR clinical isolate Pseudomonas aeruginosa PA259 assessed as potentiation of cefiderocol antibacterial activity by measuring FIC index after 18 hrs by microbroth dilution method; format: functional; method in brief: as §4
Pseudomonas aeruginosa [13] = test: Potentiation of ceftazidime-induced antibiotic activity against MDR clinical isolate Pseudomonas aeruginosa PA260 assessed as MIC fold reduction at 8 ug/ml after 18 hrs by microbroth dilution method; format: functional, organism-based; conditions: dose 8.0 µg/ml; method in brief: as §2
Klebsiella pneumoniae = test: Antibacterial activity against Klebsiella pneumoniae KP113254 assessed as reduction in bacterial growth after 18 hrs in presence of cefiderocol by microbroth dilution method; format: functional; method in brief: as §4
Escherichia coli [14] = test: Potentiation of ciprofloxacin-induced antibiotic activity against Escherichia coli ATCC 25922 assessed as MIC fold reduction at 8 ug/ml after 18 hrs by microbroth dilution method; format: functional; conditions: dose 8 µg/ml; method in brief: as §2
Acinetobacter baumannii [15] = test: Potentiation of aztreonam-induced antibiotic activity against Acinetobacter baumannii ATCC 17978 assessed as MIC fold reduction at 8 ug/ml after 18 hrs by microbroth dilution method; format: functional; conditions: dose 8 µg/ml
Method in brief: (§5)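 Initial screen in MHB using a fixed 8 μg mL−1 of adjuvant combined with each antibiotic under 2-fold dilution. Broth microdilution used about 5 × 10^5 CFU/mL at 37 °C for 18 h, with visible turbidity read and confirmed at 590 nm. Fold-potentiation = antibiotic MIC alone ÷ antibiotic MIC with adjuvant.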

Acinetobacter baumannii [16] = test: Potentiation of chloamphenicol-induced antibiotic activity against Acinetobacter baumannii ATCC 17978 assessed as MIC fold reduction at 8 ug/ml after 18 hrs by microbroth dilution method; format: functional; conditions: dose 8 µg/ml; method in brief: as §2
Pseudomonas aeruginosa [17] = test: Potentiation of cefiderocol-induced antibiotic activity against MDR clinical isolate Pseudomonas aeruginosa PA259 assessed as MIC fold reduction at 8 ug/ml after 18 hrs by microbroth dilution method; format: functional, organism-based; conditions: dose 8.0 µg/ml; method in brief: as §5
Pseudomonas aeruginosa [18] = test: Antibacterial activity against MDR clinical isolate Pseudomonas aeruginosa PA264 assessed as reduction in bacterial growth after 18 hrs by microbroth dilution method; format: functional
Method in brief: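 Broth microdilution per CLSI in Mueller-Hinton broth (MHB). Overnight cultures were adjusted to 0.5 McFarland in saline, diluted 1:50 in MHB, and added at about 5 × 10^5 CFU/mL final to equal volumes of 2-fold serial dilutions of agent. Incubation was 18 h at 37 °C. MIC was the lowest concentration with no visible turbidity, confirmed by absorbance at 590 nm.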

Acinetobacter baumannii [19] = test: Potentiation of vancomycin-induced antibiotic activity against Acinetobacter baumannii ATCC 17978 assessed as MIC fold reduction at 8 ug/ml after 18 hrs by microbroth dilution method; format: functional; conditions: dose 8 µg/ml
Acinetobacter baumannii [20] = test: Potentiation of niclosamide-induced antibiotic activity against Acinetobacter baumannii ATCC 17978 assessed as MIC fold reduction at 8 ug/ml after 18 hrs by microbroth dilution method; format: functional; conditions: dose 8 µg/ml
Acinetobacter baumannii [21] = test: Potentiation of rifampicin-induced antibiotic activity against Acinetobacter baumannii ATCC 17978 assessed as MIC fold reduction at 8 ug/ml after 18 hrs by microbroth dilution method; format: functional; conditions: dose 8 µg/ml

NC[C@H]1O[C@H](O[C@H]2[C@H](OCCCCc3cn(-c4ccc(NC(=O)c5cc(Cl)ccc5O)cc4)nn3)[C@@H](O[C@H]3O[C@H](CO)[C@@H](O)[C@H](N)[C@H]3O)[C@H](N)C[C@@H]2N)[C@H](N)C[C@@H]1O
MIC (Escherichia coli [1]): 0.25 µg/mL
MIC (Escherichia coli [2]): > 128 µg/mL
fold change (FC) (Escherichia coli [3]): 4
fold change (FC) (Pseudomonas aeruginosa [4]): 4
fold change (FC) (Escherichia coli [5]): 4
fold change (FC) (Pseudomonas aeruginosa [6]): 4
FIC (Pseudomonas aeruginosa [7]): 1
fold change (FC) (Escherichia coli [8]): 4
fold change (FC) (Pseudomonas aeruginosa [9]): 4
FIC (Pseudomonas aeruginosa [10]): 1
MIC (Enterococcus faecalis): > 128 µg/mL
MIC (Pseudomonas aeruginosa [11]): 4 µg/mL
FIC (Pseudomonas aeruginosa [12]): 0.031
Activity (Pseudomonas aeruginosa [13]): Active
MIC (Klebsiella pneumoniae): 1 µg/mL
fold change (FC) (Escherichia coli [14]): 4
fold change (FC) (Acinetobacter baumannii [15]): 4
fold change (FC) (Acinetobacter baumannii [16]): 4
Activity (Pseudomonas aeruginosa [17]): Active
MIC (Pseudomonas aeruginosa [18]): > 128 µg/mL
fold change (FC) (Acinetobacter baumannii [19]): 4
fold change (FC) (Acinetobacter baumannii [20]): 4
fold change (FC) (Acinetobacter baumannii [21]): 4
